Test results taken from ChEMBL document CHEMBL1255528, “Chemical investigation of drug-like compounds from the Australian tree, Neolitseadealbata” (Bioorg Med Chem Lett, 2010).
Structures can show the parent of a compound that is named as a salt.

What was measured:
HeLa = assay: Cytotoxicity against human HeLa cells after 72 hrs by alamar blue assay; format: functional, cell-based
Outline: (§1)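 Screened across a human panel: A549 lung adenocarcinoma, HeLa cervical adenocarcinoma, MCF-7 breast, LNCaP and PC3 prostate, plus non-cancer HEK 293 embryonic kidney and NFF neonatal foreskin fibroblasts. IC50 reported as mean ± SD of two independent experiments.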

NFF [1] = assay: Cytotoxicity against human NFF after 72 hrs by alamar blue assay; format: cell-based; outline: as §1
[2] = Cytotoxicity against HEK cells after 72 hrs by alamar blue assay; format: cell-based; conditions: Homo sapiens, HEK293, 72 h; outline: as §1
MCF7 [3] = assay: Cytotoxicity against human MCF7 cells after 72 hrs by alamar blue assay; format: functional, cell-based; conditions: MCF7, 72 h; outline: as §1
PC-3 = assay: Cytotoxicity against human PC3 cells after 72 hrs by alamar blue assay; format: functional, cell-based; conditions: PC-3, 72 h; outline: as §1
LNCaP = assay: Cytotoxicity against human LNCAP cells after 72 hrs by alamar blue assay; format: functional, cell-based; outline: as §1
A549 = assay: Cytotoxicity against human A549 cells after 72 hrs by alamar blue assay; format: functional, cell-based; conditions: A549, 72 h; outline: as §1
[4] = Cytotoxicity against HEK cells at 100 uM after 72 hrs by alamar blue assay; format: cell-based, HEK293; conditions: human; for cytotoxicity at 72 h, 100 µM: HEK cells, read-out: INH
Outline: (§2)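 Non-cancer human cell lines, human embryonic kidney 293 (HEK 293) and neonatal foreskin fibroblasts (NFF), screened in parallel with a panel of five cancer lines. Growth inhibition is reported as percent inhibition at a single test concentration of 100.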

MCF7 [5] = assay: Cytotoxicity against human MCF7 cells at 100 uM after 72 hrs by alamar blue assay; format: functional; conditions: MCF7, 72 h
Outline: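 Single-concentration screen on MCF-7 breast cancer cells within the same human cell-line panel. Percent growth inhibition calculated at the one test concentration rather than as an IC50.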

[6] = (§3) Cytotoxicity against human NFF at 100 uM after 72 hrs by alamar blue assay; format: cell-based; conditions: NFF cells, read-out: INH; outline: as §2
NFF [7] = assay: as §3; format: cell-based; conditions: nff, 72 h, 100 µM; outline: as §2

Oc1ccc2c(c1)-c1c3c(cc4c1[C@@H](C2)NCC4)OCO3
IC50 (HeLa): 4 µM | IC50 (NFF [1]): 42.6 µM | IC50 [2]: 59.7 µM | IC50 (MCF7 [3]): 27.4 µM | IC50 (PC-3): 23 µM | IC50 (LNCaP): 13.8 µM | IC50 (A549): 28.2 µM

CN1CCc2cc3c(c4c2[C@H]1Cc1ccccc1-4)OCO3
IC50 (HeLa): 16.6 µM | IC50 (NFF [1]): 15.2 µM | IC50 [2]: 15.9 µM | IC50 (MCF7 [3]): 17.7 µM | IC50 (PC-3): 7.7 µM | IC50 (LNCaP): 12.7 µM | IC50 (A549): 3.4 µM

COc1cc2c(cc1O)C[C@@H]1NCCc3cc4c(c-2c31)OCO4
IC50 (HeLa): 28.1 µM | IC50 (NFF [1]): > 100 µM | cytotoxicity at 72 h, 100 µM [4]: 55% | inhibition at 100 µM (MCF7 [5]): 52% | IC50 (PC-3): 36.4 µM | IC50 (LNCaP): 27.4 µM | IC50 (A549): 16 µM

COc1cc2c(cc1O)C[C@@H]1NCCc3cc(O)c(OC)c-2c31
IC50 (HeLa): > 100 µM | IC50 (NFF [1]): > 100 µM | IC50 [2]: > 100 µM | IC50 (MCF7 [3]): > 100 µM | IC50 (PC-3): > 100 µM | IC50 (LNCaP): > 100 µM | IC50 (A549): > 100 µM

COc1cc2c(cc1O)C[C@H]1c3c(cc(O)c(OC)c3-2)CCN1C
IC50 (HeLa): > 100 µM | IC50 (NFF [1]): > 100 µM | IC50 [2]: > 100 µM | IC50 (MCF7 [3]): > 100 µM | IC50 (PC-3): > 100 µM | IC50 (LNCaP): > 100 µM | IC50 (A549): > 100 µM

COc1ccc2c(c1O)[C@H](Cc1ccc(O)cc1)NCC2
IC50 (HeLa): > 100 µM | IC50 (NFF [1]): > 100 µM | IC50 [2]: > 100 µM | IC50 (MCF7 [3]): > 100 µM | IC50 (PC-3): > 100 µM | IC50 (LNCaP): > 100 µM | IC50 (A549): > 100 µM

COc1ccc2c(c1O)[C@H](Cc1ccc(O)cc1)N(C)CC2
IC50 (HeLa): > 100 µM | IC50 (NFF [1]): > 100 µM | IC50 [2]: > 100 µM | IC50 (MCF7 [3]): > 100 µM | IC50 (PC-3): > 100 µM | IC50 (LNCaP): > 100 µM | IC50 (A549): > 100 µM

C[N@@+]1([O-])CCc2cc3c(c4c2[C@H]1Cc1ccccc1-4)OCO3 (stereo in doubt; 3)
IC50 (HeLa): > 100 µM | cytotoxicity at 72 h, 100 µM [6]: 83% | cytotoxicity at 72 h, 100 µM [4]: 61% | IC50 (MCF7 [3]): > 100 µM | IC50 (PC-3): > 100 µM | IC50 (LNCaP): > 100 µM | IC50 (A549): > 100 µM

C[N@@+]1([O-])CCc2cc3c(c4c2[C@H]1Cc1ccccc1-4)OCO3.O=C(O)C(F)(F)F (stereo in doubt; 4)
inhibition (INH) (NFF [7]): 66% | inhibition (INH) ([4]; hek293, 72 h, 100 µM, 72 h): 49%

CC(=O)O[C@H]1C(=O)[C@@]2(C)[C@H]([C@H](OC(=O)c3ccccc3)[C@]3(O)C[C@H](OC(=O)[C@H](O)[C@@H](NC(=O)c4ccccc4)c4ccccc4)C(C)=C1C3(C)C)[C@]1(OC(C)=O)CO[C@@H]1C[C@@H]2O [PACLITAXEL]
IC50 (HeLa): 0.0089 µM | IC50 (NFF [1]): 0.0047 µM | IC50 [2]: 0.0039 µM | IC50 (MCF7 [3]): 0.0044 µM | IC50 (A549): 0.0038 µM

CC[C@]1(O)C[C@H]2CN(CCc3c([nH]c4ccccc34)[C@@](C(=O)OC)(c3cc4c(cc3OC)N(C=O)[C@H]3[C@@](O)(C(=O)OC)[C@H](OC(C)=O)[C@]5(CC)C=CCN6CC[C@]43[C@@H]65)C2)C1 [VINCRISTINE SULFATE]
IC50 (PC-3): 0.011 µM | IC50 (LNCaP): 0.0029 µM
